# rCAG binder-1: binds r(CAG) RNA repeats; r(CAG) RNA repeat, TO-PRO-1 dye displacement fluorescence; inhibition, % at 3 µM; 370,000 compounds, 1.3% hits;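 active means inhibition above the plate cutoff, the mean of all test compounds on that plate plus 3 SD, cut at about 35% in these data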;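 further: 0% = DMSO alone and 100% = 100 µM mitoxantrone as full dye displacement; higher means more dye released from RNA so lower well fluorescence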
# NadD block: NadD (S. aureus) enzyme inhibition; purified NadD enzyme, colorimetric absorbance read-out; inhibition, % at 20 µM; 360,000 compounds, 0.78% hits; AID 602399; in the data active means inhibition above about 26%
# core dimer inh: blocks dimerization of HCV core protein; TR-FRET GST/Flag-core106 dimerization, 1536-well; inhibition, % at 5 µM; 300,000 compounds, 0.33% hits; AID 1899;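 active means inhibition above the mean of all tested compounds plus 3 SD, set per screening campaign, cut at about 45% in these data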
#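 System: GST/Flag-tagged HCV core106 proteins. Incubation: compound-protein-antibody incubation 4 h at 22.5 °C. Technique: HTRF with 340 nm excitation, 617/671 nm emission. Medium: KF-containing HEPES buffer, pH 7.45, DTT, CHAPS, BSA. Read-out: inhibition (%) from 671 over 617 nm ratio. Also added: Eu(K)-anti-GST 90 ng/mL plus XL665-anti-Flag 1 µg/mL.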
# ABHD5 PLIN5 PPI: inhibitors of human ABHD5-perilipin-5 interaction; 360,000 compounds, 0.78% hits; AID 602281; Split G. princeps luciferase complementation, luminescence, 4 h; inhibition, % at 4 µM;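 active means inhibition above the mean inhibition across every tested compound plus 3 SD, cut at about 22% in these data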;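 further: 0% = DMSO only wells and the 100% control is not disclosed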
# Target sequence (Q00G26 whole entry, looked up): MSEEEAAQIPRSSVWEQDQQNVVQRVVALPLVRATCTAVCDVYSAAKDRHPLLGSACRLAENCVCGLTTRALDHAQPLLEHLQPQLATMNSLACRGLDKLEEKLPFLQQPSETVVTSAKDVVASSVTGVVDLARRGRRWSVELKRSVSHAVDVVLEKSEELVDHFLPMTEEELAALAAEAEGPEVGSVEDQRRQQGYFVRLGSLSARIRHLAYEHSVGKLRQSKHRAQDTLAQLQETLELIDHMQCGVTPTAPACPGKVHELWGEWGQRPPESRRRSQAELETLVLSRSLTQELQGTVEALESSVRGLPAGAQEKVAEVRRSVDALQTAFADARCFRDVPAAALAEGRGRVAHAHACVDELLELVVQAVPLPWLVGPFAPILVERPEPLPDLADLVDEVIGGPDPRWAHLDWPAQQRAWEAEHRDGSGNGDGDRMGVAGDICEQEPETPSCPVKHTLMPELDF
# Target sequence (Q8WTS1 whole entry, looked up): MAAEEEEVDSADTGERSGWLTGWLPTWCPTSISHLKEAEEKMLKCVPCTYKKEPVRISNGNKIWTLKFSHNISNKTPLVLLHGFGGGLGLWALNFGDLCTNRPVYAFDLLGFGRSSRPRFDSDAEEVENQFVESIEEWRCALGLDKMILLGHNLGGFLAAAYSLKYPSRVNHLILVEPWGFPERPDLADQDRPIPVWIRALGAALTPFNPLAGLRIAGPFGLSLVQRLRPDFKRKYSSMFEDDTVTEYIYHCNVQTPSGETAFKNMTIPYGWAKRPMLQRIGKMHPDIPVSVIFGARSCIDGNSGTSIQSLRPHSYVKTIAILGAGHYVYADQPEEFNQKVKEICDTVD
# NadD conf: NadD (S. aureus) inhibition, single concentration confirmation; 2,000 compounds, 13% hits; inhibition, % at 20 µM; purified S. aureus NadD, colorimetric enzyme assay; shares compounds with NadD block; in the data active means inhibition mostly above about 42%, no sharp cut-off; inactive means mostly below about 42%
# rCAG bind conf: r(CAG) RNA repeat binding, confirmation | shares compounds with rCAG binder-1 | TO-PRO-1 dye displacement fluorescence | inhibition, % at 3 µM | 4,300 compounds, 70% hits;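 active means inhibition above a per-plate cutoff, the mean inhibition of sample wells plus 3 SD, cut at about 35% in these data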;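 further: loss of TO-PRO-1 fluorescence as compound displaces dye from 1x1 AA loop RNA; 0% = DMSO only wells and 100% = 100 µM mitoxantrone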
# dCAG dye counter: DNA CAG dye complex inhibition counter-screen; 4,300 compounds, 94% hits; d(CAG) DNA oligo TO-PRO-1 dye displacement, fluorescence; inhibition, % at 3 µM; shares compounds with rCAG binder-1;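 active means inhibition above its plate's cutoff, the mean test-well inhibition plus 3 SD, cut at about 4.8% in these data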;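 further: 0% = DNA dye mix with DMSO and 100% = 100 µM mitoxantrone; hits displace the dye from DNA and so lower well fluorescence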
# DNA CAG DR: DNA CAG dye complex inhibition, dose response counter-screen. 250 compounds, 20% hits. IC50, µM. AID 686960. DNA CAG/GTC duplex TO-PRO-1 dye displacement fluorescence. shares compounds with rCAG binder-1; in the data active means IC50 below about 10 µM
# dCAG TOPRO ctr: inhibits DNA CAG/GTC TO-PRO-1 complex, rCAG binder counter-screen; shares compounds with rCAG binder-1; d(CAG) DNA duplex TO-PRO-1 dye displacement, fluorescence; IC50, µM; 30 compounds, 80% hits; AID 720649
# rCAG binder-2: binds r(CAG) RNA repeats in late stage dose response; shares compounds with rCAG binder-1; r(CAG) RNA TO-PRO-1 dye displacement, fluorescence; IC50, µM; 30 compounds, 100% hits; AID 720651
# * marks the source's active call; other numbers are inactive results; / = no result given. In the library only some 2.6% were active in any assay of this set; here they are far more common. Unless noted, how the calls were made is not given here.
SMILES,rCAG binder-1,NadD block,core dimer inh,ABHD5 PLIN5 PPI,NadD conf,rCAG bind conf,dCAG dye counter,others
CCOc1ccc(NS(=O)(=O)c2ccc(C(=O)NNC(=O)c3ccccc3O)cc2)cc1,35*,-2,4,6,/,14,4,
Cc1ccc(-c2nn(-c3ccccc3)cc2/C=N/n2c(-c3cccs3)n[nH]c2=S)cc1,6,41*,21,0,0,/,/,
CC(=O)C[C@@H](O)CC(=O)[C@H]1OC(=O)CCCCCCCCc2ccccc21,-5,-3,/,-5,/,/,/,
COc1ccccc1N1CCN(S(=O)(=O)CCNC(=O)C2CC2)CC1,-1,-2,-4,1,/,/,/,
Cc1ccc2nc(N3C(=O)C(O)=C(C(=O)c4ccco4)C3c3ccc(C)o3)sc2c1 (configuration not stated),49*,26*,9,-5,35,72*,33*,DNA CAG DR=3.8*;dCAG TOPRO ctr=2*;rCAG binder-2=0.92*
c1ccc(Sc2ccccn2)cc1,-2,-8,-3,0,/,/,/,
COc1cc(OC)cc(C(=O)N/N=C/c2ccc(OC)c(COc3ccc4ccccc4c3)c2)c1,17,40*,39,17,11,/,/,
CCOC(=O)c1oc2ccc(S(=O)(=O)n3nc(-c4ccccc4)cc3N)cc2c1C,4,3,12,0,/,/,/,
Cc1nnsc1C(=O)N1CCCC1(C)C(=O)O (configuration not stated),0,1,/,6,/,/,/,
COc1ccc(Cl)cc1NC(=O)C(C)OC(=O)c1ccc(NS(=O)(=O)c2ccc3[nH]c(=O)[nH]c3c2)cc1 (configuration not stated),39*,36*,12,-3,31,49*,17*,
Cc1cccc(-c2nnc(SCC(=O)c3ccc(F)cc3)n2C)c1,2,/,/,/,/,/,/,
CC(C)(C)c1ccc(C(=O)N/C(=C\c2cccc([N+](=O)[O-])c2)C(=O)Nc2cccc(C(=O)O)c2)cc1,84*,31*,15,1,45,75*,44*,
CCCCN1C(=O)C(CC(=O)NCCCCc2ccccc2)CC(C(=O)N2CCCCCC2)=C1C (configuration not stated),-2,8,/,2,/,/,/,
O=C(N[C@H](Cc1ccccc1)C(=O)N1CCN(Cc2ccccn2)CC1)[C@H]1O[C@@H](n2ccc(=O)[nH]c2=O)[C@H](O)[C@@H]1O,3,/,/,/,/,/,/,
O=c1[nH]c(C(Cl)Cl)nc2sc3c(c12)CCN(Cc1ccccc1)C3,9,32*,44,0,59*,/,/,
O=C(C1=C(O)C(=O)N(c2nc3ccc(Cl)cc3s2)C1c1ccco1)c1ccco1 (configuration not stated),68*,56*,/,13,51*,72*,33*,DNA CAG DR=3.5*;dCAG TOPRO ctr=2.9*;rCAG binder-2=1.3*
CCN(CC)CCNC(=O)c1nn(-c2ccc(C)cc2)c(=O)c2c1c1ccccc1n2C,-1,-5,3,13,/,/,/,
CCOC(=O)N1CCN(C(=O)C[C@H]2C[C@@]3(C(=O)OC)C(=C[C@H](C(C)(C)C)O[C@@H]3C)N(CCc3ccc(OC)c(OC)c3)C2=O)CC1,3,/,/,/,/,/,/,
Cc1cc(C(=O)N/N=C/c2cc(Br)ccc2OC(=O)c2ccccc2Cl)n[nH]1,10,35*,4,-8,-4,/,/,

# High-throughput results: PubChem, several laboratories
